From the EternaBench riboswitch data

Test system: MS2 coat protein
Assay: apparent Kd, MS2 coat protein; higher = weaker binding; RNA-MaP array; theophylline 2 mM where present
How it was run: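 The apparent Kd is reported as the median of filtered per-cluster binding-curve fits. To get these curves, designs transcribed by stalled E. coli RNA polymerase on Illumina sequencing-chip clusters were titrated with SNAP-549-labelled MS2 coat protein from 0.7 or 1.5 nM, doubling to 3 µM. Titrations were run without and then with constant ligand in 100 mM Tris-HCl pH 7.5, 80 mM KCl, 4 mM MgCl2, BSA, DTT, yeast tRNA and Tween-20, and green signal was normalised to red-channel RNA signal and control-cluster median Fmax.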

[1] = designed as: ON switch for theophylline, no ligand
[2] = ligand present: theophylline, designed as: ON switch for theophylline
[3] = designed as: OFF switch for theophylline, no ligand
[4] = ligand present: theophylline, designed as: OFF switch for theophylline

With “ACCAUGUAAUCAGAUACCAGACAUCUUUUAAAUCAUAUUACAUGAGGAUCACCCAUGUUGGUCCCUUGGCAGCUGAAAUAUUUUU” the “apparent Kd” value [1] was 205 nM and the “apparent Kd” value [2] was 46.4 nM.

In the case of “ACGACGCAUACAGAUACCAGUAGCCGAGAAACAUGAGGAUCACCCAUGUCGAGCGACAACUGCCCUUGGCAGCUGUAUGCGUCAG”, the “apparent Kd” value [1] is reported as 8.49 nM and the “apparent Kd” value [2] is reported as 8.34 nM.

In the case of “ACGACGCAUAGUGAUACCAGUACAACAUGAGGAUCACCCAUGUCACAUAUGUUGUAAUAGUGCCCUUGGCAGCACUAUGCGUCAG”, the “apparent Kd” value [1] is reported as 155 nM and the “apparent Kd” value [2] is reported as 17.6 nM.

With “AGACAUGAGGAUCACCCAUGUAGUACGGAUACCAGAUCCAGAUGCGUCCCUUGGCAGCUGUAGUACAGCGUUACAUCGCUCAUAG” the “apparent Kd” value [3] was 37.9 nM and the “apparent Kd” value [4] was 70.7 nM.

“AGACAUGAGGAUCACCCAUGUAGUAUGGAUACCAGAUCCAGAUUUAUCCCUUGGCAGCUGUGGUACAGCGAUGGAUCGCUCCUAG” was tested, and the “apparent Kd” value [3] was 23.4 nM and the “apparent Kd” value [4] was 27.8 nM.

“AGCGACAUGCGUGAUACCAGCUACAUGAGGAUCACCCAUGUCAGCAGGAAACUGCUGUGUAGCCCUUGGCAGCACAGUGCAUGUC” was tested, and the “apparent Kd” value [3] was 12.7 nM and the “apparent Kd” value [4] was 24.7 nM.

In the case of “AGCGACAUGCGUGAUACCAGCUACAUGAGGAUCACCCAUGUCAGUAGGAAACUGCUGUGUAGCCCUUGGCAGCACAGUGCAUGUC”, the “apparent Kd” value [3] is reported as 34.9 nM and the “apparent Kd” value [4] is reported as 38.6 nM.

For “AGCGAUAUGCAUGAUACCAGCUACAUGAGGAUCACCCAUGUGCGUCAGUAAUGACUGUGUAGCCCUUGGCAGCAUAGAGCAUGUA”, the “apparent Kd” value [3] was 37.6 nM and the “apparent Kd” value [4] was 70.4 nM.

For “AGCGCAGGUCCUGAUACCAGUGACAUGAGGAUCACCCAUGUCCGAUGGGCCUGCCUCUGACACCCUUGGCAGCAGGGCUUGUGCU”, the “apparent Kd” value [3] was 23.7 nM and the “apparent Kd” value [4] was 29.8 nM.

With “AGCGCUGUGCAUGAUACCAGCUACAUGAGGAUCACCCAUGUGCGUCAGAAAUGACUGUGUAGCCCUUGGCAGCAUAAAGCAUGUA” the “apparent Kd” value [3] was 19 nM and the “apparent Kd” value [4] was 58.8 nM.

For “AGCGGAACGGAAGGGUCCCAAAAUUGUGAUACCAGCCUUGAAUCCGGCCCUUGGCAGCACAUGAGGAUCACCCAUGUACUGCGAU”, the “apparent Kd” value [3] was 12.9 nM and the “apparent Kd” value [4] was 39.4 nM.

“AUAACAUGAGGAUCACCCAUGUAAGCAGAUACCAGCUAGGAAACUAGCCCUUGGCAGCUGCAUAGUGAUCCAUAUAUCUGCUAAU” was tested, and the “apparent Kd” value [3] was 53.6 nM and the “apparent Kd” value [4] was 42.8 nM.

For “AUAAGGUAUCUGCUAUCCUCAUGAGCAGAUACCAGCUAGGAAACUAGCCCUUGGCAGCUGCAACAUGAGGAUCACCCAUGUAAUA”, the “apparent Kd” value [3] was 409 nM and the “apparent Kd” value [4] was 92.3 nM.

“AUAAUGGGUAUCGGAUUAUCAUGAUAUGAUACCAGAUACUUAGAUAUCCCUUGGCAGCAUGAGGACAUGAGGAUCACCCAUGUAU” was tested, and the “apparent Kd” value [3] was 35 nM and the “apparent Kd” value [4] was 61.8 nM.

In the case of “AUCUCAUAGAGUGAUACCAGACUACAUGAGGAUCACCCAUGUUACAUUUAAAUAUCAUUUGUCCCUUGGCAGCACAUUAAGUACA”, the “apparent Kd” value [3] is reported as 24.3 nM and the “apparent Kd” value [4] is reported as 15.2 nM.

With “AUGGCGUUGGUGUAGCUGUGAAAUGGCGAUACCAGCGUGGAAACACGCCCUUGGCAGCGCCAAAACAUGAGGAUCACCCAUGUUA” the “apparent Kd” value [3] was 20.1 nM and the “apparent Kd” value [4] was 96.6 nM.

With “AUGGUAGGACAGCACAUAUAAGCUUGUGAUACCAGCUAGAAAACUAGCCCUUGGCAGCACAUUACAUGAGGAUCACCCAUGUCCC” the “apparent Kd” value [3] was 51 nM and the “apparent Kd” value [4] was 75.7 nM.

With “AUGUCAUUGGUGCAGCUGUUAAAUGGCGAUACCAGCGUGGAAACACGCCCUUGGCAGCGCCAAAACAUGAGGAUCACCCAUGUUA” the “apparent Kd” value [3] was 28 nM and the “apparent Kd” value [4] was 83 nM.

With “AUUAAUAGUUGUGAUACCAGACGAACAUGAGGAUCACCCAUGUAACUUUUAGGUGUUGUAGUCCCUUGGCAGCACUAUUUAGUUA” the “apparent Kd” value [1] was 42.7 nM and the “apparent Kd” value [2] was 35.3 nM.

For “AUUUUUCUAUCAGAUACCAGACAAUUUUAGACAUGAGGAUCACCCAUGUAUAGGGUGUUCGUCCCUUGGCAGCUGUUAAGUUUAA”, the “apparent Kd” value [1] was 190 nM and the “apparent Kd” value [2] was 205 nM.

“CAAACAUGAGGAUCACCCAUGUAAUCAGAUACCAGUGACGAAAGUCACCCUUGGCAGCUGAUUACUUUAGUUCUAAGGUGUUUGA” was tested, and the “apparent Kd” value [3] was 92.6 nM and the “apparent Kd” value [4] was 56.6 nM.

For “CAAUAAGUAACUGAUACCAGUGUACUGACAUGAGGAUCACCCAUGUUGGGUUUUGUUGUACACCCUUGGCAGCAGAAUCUUAUUG”, the “apparent Kd” value [3] was 60.3 nM and the “apparent Kd” value [4] was 80.7 nM.

In the case of “CAUGUUGUUGAAGAUACCAGAUUCUGAACGUUCACAUGAGGAUCACCCAUGUAAGUCCGAGUCCCUUGGCAGCUUAUACAGGUGG”, the “apparent Kd” value [1] is reported as 53 nM and the “apparent Kd” value [2] is reported as 14.7 nM.

For “CGGUUUGUGAUGGAUACCAGCAGAGAGAAUGUUUAUCCUGACAUGAGGAUCACCCAUGUGUGCCCUUGGCAGCUGUUGUGGGCUG”, the “apparent Kd” value [3] was 60 nM and the “apparent Kd” value [4] was 69 nM.

In the case of “CGUACAUGAGGAUCACCCAUGUAGAGUGAUACCAGUCUACCUAGUGACCCUUGGCAGCACAUCGAUGGCAUCGGUGAUGCCGUUU”, the “apparent Kd” value [1] is reported as 87.3 nM and the “apparent Kd” value [2] is reported as 83.3 nM.

For “CUCCGAGGCUAUACUAUCCGCCUCUGUGAUACCAGAAUACCUAUAUUCCCUUGGCAGCAUCACAUGAGGAUCACCCAUGUGCCAU”, the “apparent Kd” value [2] was 15.1 nM.

For “CUCUGAGUGAGCAAUCACUCAGAGGCGGAUACCAGCGAGGUCCAUCGCCCUUGGCAGCCGAACAUGAGGAUCACCCAUGUCGGUA”, the “apparent Kd” value [1] was 10.1 nM and the “apparent Kd” value [2] was 16.6 nM.

In the case of “GAACAUGAGGAUCACCCAUGUAAAACAGAUACCAGUGAUAUAAUACACCCUUGGCAGCUGUAGCUGAAUAAUAAUUCCCUCAAGC”, the “apparent Kd” value [1] is reported as 15.5 nM and the “apparent Kd” value [2] is reported as 18.4 nM.

With “GAGGGUGGGUCUCUAAUCCGUUUGACGGAUACCAGCGAGAGAUAUCGCCCUUGGCAGCCGACGACAUGAGGAUCACCCAUGUAAA” the “apparent Kd” value [3] was 15.6 nM and the “apparent Kd” value [4] was 101 nM.

In the case of “GAUCCUCAUACGGAUACCAGCGAAUAACAUGAGGAUCACCCAUGUAAUAAAGAAAAUAAAUGCCCUUGGCAGCCGAAUAGAUAGU”, the “apparent Kd” value [1] is reported as 166 nM and the “apparent Kd” value [2] is reported as 69.4 nM.

With “GAUGAACUAUUUGAUACCAGACUACAUGAGGAUCACCCAUGUGUGUUUAUACUUCAGUCAGUCCCUUGGCAGCAAAUAGUUUAUC” the “apparent Kd” value [3] was 147 nM and the “apparent Kd” value [4] was 306 nM.

With “GCACCAGGUACGGAUACCAGCUGCCAUAGUUACAUGAGGAUCACCCAUGUGAUCUAUUGUAGCCCUUGGCAGCUGUACCUGGUGC” the “apparent Kd” value [1] was 104 nM and the “apparent Kd” value [2] was 92.4 nM.

With “GCUGUAAGUGCAGAUACCAGCGUGUUAUAUUUCUAAUGACAUGAGGAUCACCCAUGUAAAUGCCCUUGGCAGCUGCACUUACAGC” the “apparent Kd” value [1] was 16.1 nM and the “apparent Kd” value [2] was 16.9 nM.

In the case of “GGGCCUGUAAGCAGACCCACAGCGGGUGAUACCAGCAAUAAAACUUGCCCUUGGCAGCACACAGCUACAUGAGGAUCACCCAUGU”, the “apparent Kd” value [1] is reported as 43.2 nM and the “apparent Kd” value [2] is reported as 83.2 nM.

In the case of “GUAUGGAAACAUACUAUGGUAUCGUGAGAUACCAGUACAGAAAUGUACCCUUGGCAGCUCGCGCAUACAUGAGGAUCACCCAUGU”, the “apparent Kd” value [3] is reported as 18.1 nM and the “apparent Kd” value [4] is reported as 25.7 nM.

For “GUCAGUAGAACAGAUACCAGUCAAAAGCUGUGAUCUCAUAACAUGAGGAUCACCCAUGUUGACCCUUGGCAGCUGUGGGCGAGGG”, the “apparent Kd” value [3] was 19.6 nM and the “apparent Kd” value [4] was 64.6 nM.

“GUGUUUGUGUGAGAUACCAGUGAGGCCACAUGAGGAUCACCCAUGUCCCUCACUCCGGCCCACCCUUGGCAGCUCUUAUAGUAGU” was tested, and the “apparent Kd” value [3] was 9.39 nM and the “apparent Kd” value [4] was 38.4 nM.

With “GUUAUGGACCUGGAUACCAGCUGGUACAAGGGCGGUCUACAUGAGGAUCACCCAUGUGUCAGCCCUUGGCAGCCAGCAACCGGCA” the “apparent Kd” value [3] was 9.28 nM and the “apparent Kd” value [4] was 11.8 nM.

“UAAAACAUGAGGAUCACCCAUGUAAUUGAUACCAGAGUGAUGAUCCUCCCUUGGCAGCAAAUAACGCAUUGAUUACAAUGCGAAA” was tested, and the “apparent Kd” value [1] was 42.7 nM and the “apparent Kd” value [2] was 215 nM.

“UAAAACAUGAGGAUCACCCAUGUAUUUGAUACCAGAGUGAUGAUCCUCCCUUGGCAGCAAAUAACGCAUUGAUUACAAUGCGAAA” was tested, and the “apparent Kd” value [1] was 42.8 nM and the “apparent Kd” value [2] was 143 nM.
